{"data": "Published values from different studies", "target": "Serine/threonine-protein kinase PLK4 (PLK4, Homo sapiens, UniProt O00444)", "Residues used in one study (O00444 1-970)": "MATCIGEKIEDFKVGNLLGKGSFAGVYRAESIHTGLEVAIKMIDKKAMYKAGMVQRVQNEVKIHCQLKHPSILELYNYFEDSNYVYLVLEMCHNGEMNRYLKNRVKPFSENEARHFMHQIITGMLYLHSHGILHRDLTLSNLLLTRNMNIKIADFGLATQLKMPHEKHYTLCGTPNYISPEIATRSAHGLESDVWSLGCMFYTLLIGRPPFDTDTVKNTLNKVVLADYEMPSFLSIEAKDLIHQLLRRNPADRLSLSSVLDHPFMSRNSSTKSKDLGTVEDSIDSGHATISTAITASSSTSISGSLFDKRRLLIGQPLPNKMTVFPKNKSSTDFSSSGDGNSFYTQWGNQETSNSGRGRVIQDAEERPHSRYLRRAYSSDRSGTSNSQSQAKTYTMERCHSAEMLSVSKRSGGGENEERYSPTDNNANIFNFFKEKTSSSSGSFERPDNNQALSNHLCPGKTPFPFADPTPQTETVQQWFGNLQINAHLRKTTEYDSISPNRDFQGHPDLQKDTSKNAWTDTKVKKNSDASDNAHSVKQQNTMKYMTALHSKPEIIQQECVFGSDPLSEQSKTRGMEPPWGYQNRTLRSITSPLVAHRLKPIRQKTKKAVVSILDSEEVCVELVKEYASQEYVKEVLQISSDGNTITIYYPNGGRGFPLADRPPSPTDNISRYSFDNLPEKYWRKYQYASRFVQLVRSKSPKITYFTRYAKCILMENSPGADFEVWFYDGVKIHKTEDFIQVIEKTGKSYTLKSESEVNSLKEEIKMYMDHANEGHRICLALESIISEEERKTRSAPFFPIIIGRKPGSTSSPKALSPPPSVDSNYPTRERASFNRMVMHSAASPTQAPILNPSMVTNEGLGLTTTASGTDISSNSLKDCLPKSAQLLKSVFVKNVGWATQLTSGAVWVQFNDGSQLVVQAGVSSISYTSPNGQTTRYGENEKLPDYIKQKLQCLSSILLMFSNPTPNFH", "note": "Each line is one published result; the experiments were not run side by side."}
{"SMILES": "C[C@H]1CCN(c2nccc(-c3cnn4ncccc34)n2)C1", "observed": "binding", "tested at": "1 µM", "remaining binding": "99%"}
{"SMILES": "CCC(=O)N[C@H]1CC[C@@H](C(=O)N(C)c2ccc(-c3nc4ccccc4o3)cc2)C1", "observed": "cell-free assay", "technique": "competition with immobilised ligand", "tested at": "1 µM", "remaining binding": "78%"}
{"SMILES": "N#Cc1ccccc1CSc1nnc2c(n1)[nH]c1ccccc12", "observed": "binding", "technique": "competition with immobilised ligand", "tested at": "10 µM", "remaining binding": "100%"}
{"SMILES": "CN(c1nccc(-c2cnn3ncccc23)n1)C1CC1", "observed": "binding", "tested at": "1 µM", "remaining binding": "100%"}
{"SMILES": "CS(=O)(=O)N1CCCC(NC(=O)[C@H](CCC2CCCCC2)NC(=O)c2ccc(CNc3ncnc4c3nnn4-c3ccccc3)cc2)C1 (stereo partly shown)", "observed": "cell-free assay", "technique": "competition with immobilised ligand", "tested at": "0.1 µM", "remaining binding": "82%"}
{"SMILES": "O=C(c1ccc(Nc2ncc(Cl)c(-c3cc4ccccc4s3)n2)cc1)N1CCC(N2CCCC2)CC1", "observed": "binding", "technique": "competition with immobilised ligand", "tested at": "1 µM", "remaining binding": "39%"}
{"SMILES": "CCN1CCN(Cc2ccc(C(=O)Nc3ccc(C)c(Oc4ccc5c(c4)CC(=O)N5)c3)cc2C(F)(F)F)CC1", "observed": "binding", "technique": "competition with immobilised ligand", "tested at": "1 µM", "remaining binding": "100%"}
{"SMILES": "Cc1cnn2ncc(-c3ccnc(N(C)C)n3)c2c1", "observed": "binding", "tested at": "1 µM", "remaining binding": "74%"}
{"SMILES": "COc1ncc2cc3ccccc3nc2c1C#N", "observed": "cell-free assay", "technique": "competition with immobilised ligand", "tested at": "5 µM", "remaining binding": "100%"}
{"SMILES": "O=C(c1ccc(Nc2nccc(-c3cc4ccccc4s3)n2)cc1)N1CCC(N2CCCC2)CC1", "observed": "binding", "technique": "competition with immobilised ligand", "tested at": "1 µM", "remaining binding": "56%"}
{"SMILES": "CC(=O)c1c(NS(C)(=O)=O)c2cc(-c3ccc(Cl)cc3)c(-c3ccc(Cl)cc3Cl)nc2n(C)c1=O", "observed": "cell-free assay", "technique": "competition with immobilised ligand", "tested at": "1 µM", "remaining binding": "100%"}
{"SMILES": "COc1cnc(Nc2cccc(S(N)(=O)=O)c2)nc1N1CCN(c2ccccc2)C(=O)C1", "observed": "binding", "technique": "competition with immobilised ligand", "tested at": "1 µM", "remaining binding": "96%"}
{"SMILES": "O=C(NCC1CCOCC1)c1n[nH]cc1NC(=O)c1c(F)cccc1F", "observed": "binding", "technique": "competition with immobilised ligand", "tested at": "1 µM", "remaining binding": "75%"}
{"SMILES": "F[C@@H]1CCN(c2nccc(-c3cnn4ncccc34)n2)C1", "observed": "binding", "tested at": "1 µM", "remaining binding": "100%"}
{"SMILES": "COc1cc(C(=O)N2CCC(N3CCN(C)CC3)CC2)ccc1Nc1ncc2c(n1)N(C)c1ccccc1C(=O)N2C", "observed": "binding", "technique": "competition with immobilised ligand", "tested at": "10 µM", "remaining binding": "0%"}
{"SMILES": "N#CC1(c2ccccn2)CCN(Cc2cc(C(=O)N3CCCC3)c(=O)n3ccccc23)CC1", "observed": "cell-free assay", "technique": "competition with immobilised ligand", "tested at": "1 µM", "remaining binding": "87%"}
{"SMILES": "CN(C)c1ncc(F)c(-c2cnn3ncccc23)n1", "observed": "binding", "tested at": "1 µM", "remaining binding": "100%"}
{"SMILES": "Cc1c[nH]c2nccc(Oc3c(F)cc(Nc4cc(Cl)nc(N)n4)cc3F)c12", "observed": "cell-free assay", "technique": "competition with immobilised ligand", "tested at": "0.1 µM", "remaining binding": "82%"}
{"SMILES": "COc1cnc(Nc2cccc(S(N)(=O)=O)c2)nc1N1CCN(c2ccccc2)CC1", "observed": "binding", "technique": "competition with immobilised ligand", "tested at": "1 µM", "remaining binding": "99%"}
{"SMILES": "CN([C@@H]1CCc2c(CC(=O)O)c3cc(S(C)(=O)=O)ccc3n2C1)S(=O)(=O)c1ccc(F)cc1", "observed": "cell-free assay", "technique": "competition with immobilised ligand", "tested at": "1 µM", "remaining binding": "100%"}
{"SMILES": "N[C@H]1CCN(c2nccc(-c3cnn4ncccc34)n2)C1", "observed": "binding", "tested at": "1 µM", "remaining binding": "100%"}
{"SMILES": "CCCCN(CCCC)C(=O)CN1C[C@H](c2cc(OC)c3c(c2)OCO3)[C@@H](C(=O)O)[C@@H]1CC(C)(C)CCC", "observed": "cell-free assay", "technique": "competition with immobilised ligand", "tested at": "1 µM", "remaining binding": "100%"}
{"SMILES": "C[C@@H]1CN(c2ccc3ncc(-c4ccc5[nH]nc(C6CC6)c5c4)n3n2)C[C@H](C)O1", "observed": "binding", "technique": "competition with immobilised ligand", "tested at": "0.5 µM", "remaining binding": "90%"}
{"SMILES": "O=C(c1ccc(Nc2ncc(Cl)c(-c3ccc(Cl)s3)n2)cc1)N1CCC(N2CCCC2)CC1", "observed": "binding", "technique": "competition with immobilised ligand", "tested at": "1 µM", "remaining binding": "9.2%"}
{"SMILES": "CC(=O)Nc1c(C(C)=O)c(=O)n(C)c2nc(-c3ccc(Cl)cc3Cl)c(-c3ccc(Cl)cc3)cc12", "observed": "cell-free assay", "technique": "competition with immobilised ligand", "tested at": "1 µM", "remaining binding": "100%"}
